Source: PubChem
Compounds with a hit are over-represented: about 5.1% of the library has one in this group of screens.
APP 5'UTR act: APP 5'UTR luciferase reporter activation | SH-SY5Y APP 5'UTR luciferase reporter, luminescence; zero percent = DMSO vehicle wells | AID 1276 | activation, % at 2 µM | hit rate 1% among 190,000;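 active means activation above a set limit, based on mean plus 3 SD of controls, cut at about 140% in these data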
STAT1 act: activators of IFN-gamma induced STAT1 signaling | hit rate 2.6% among 200,000 | activation (% of control), % at 5.5 µM | NIH 3T3 STAT1-luciferase reporter, luminescence; 100% = IFN-gamma alone, no compound;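 active means activation above the screen-wide mean activation plus 3 SD, cut at about 130% in these data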;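 further: raw ratio to IFN-gamma control signal so 100% means no change and 0% no light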
STAT3 inh: reduces IL-6 driven STAT3 reporter signal. hit rate 0.89% among 190,000. U3A cells, IL-6 STAT3-luciferase reporter, luminescence; host cell line lacks STAT1. inhibition, % at 5.5 µM;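 active means inhibition above the mean inhibition across all screened compounds plus 3 SD, cut at about 44% in these data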;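 further: 0% = DMSO only wells and 100% = 100 µM nifuroxazide control wells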
NF-kB neuron act: raises NF-kB expression in human neuronal cells; NF-kB reporter expression; active compounds read high; fold change at 12.5 µM; hit rate 1.6% among 190,000; in the data active means fold change above about 3.3
STAT1 inh: reduces IFN-gamma driven STAT1 reporter signal; NIH 3T3 STAT1-luciferase reporter, luminescence; inhibition, % at 5.5 µM; hit rate 0.35% among 200,000;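 active means inhibition above a set limit, the mean inhibition across all tested compounds plus 3 SD, cut at about 34% in these data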;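 further: 0% = IFN-gamma with DMSO and 100% = IFN-gamma with 300 µM nifuroxazide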
STAT3 act: activators of IL-6 induced STAT3 signaling; U3A cells, IL-6 STAT3-luciferase reporter, luminescence; 100% = signal with IL-6 EC80 alone; activation (% of control), % at 5.6 µM; hit rate 0.91% among 190,000; AID 871;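 active means activation above the screen-wide mean of compound activation plus 3 SD, cut at about 130% in these data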;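 further: 0% = background luminescence of wells with medium and substrate only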
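Material: STAT3-luciferase reporter U3A cells. Controls: IL-6-treated wells, 100% activation. Read-out: % activation versus median of IL-6-stimulated wells. Probe or stimulus: IL-6 stimulus at 33 ng/mL final. Timing: compound 1 h, then IL-6 6 h at 37 °C. Signal: reporter luminescence signal.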
Active calls of the source: *; nt = no result shown.

SMILES | APP 5'UTR act | STAT1 act | STAT3 inh | NF-kB neuron act | STAT1 inh | STAT3 act
Cc1ccc(NC(=O)/C=C/c2ccc3c(c2)OCO3)nc1 | 152* | 121 | -2 | 0.97 | -24 | 101
COc1ccc(NC(=O)Nc2ccc(Br)c(C)c2)cc1 | 61 | 145* | 6 | 1.5 | -49 | 103
Cc1nc(N[C@@H](Cc2c[nH]c3ccccc23)C(=O)O)c2oc3ccccc3c2n1 | 2 | 90 | -55 | 0.84 | 11 | 150*
COCn1c(-c2ccc(OC)c(OC)c2)nc2ccccc21 | 73 | 132* | 12 | 1.8 | -35 | 92
CN(c1ccc(O)cc1)c1nc(-c2cccs2)cs1 | 173* | 141* | 4 | 7* | -44 | 101
O=C(NC(=S)Nc1ccc2cn[nH]c2c1)c1ccccc1 | 44 | 148* | -8 | 1 | -53 | 113
Cc1ccc2[nH]c(C(=O)NN=C3CCCCC3)c(-c3ccccc3)c2c1 | -37 | 97 | -4 | 0.93 | 0 | 107
COc1ccccc1N/C(=N/S(=O)(=O)c1ccc(C)cc1)c1ccc(Cl)cc1 | 7 | 103 | 2 | 1 | -3 | 105
O=c1cc(-c2cccs2)oc2ccc(Cl)cc12 | 36 | 147* | -19 | 3.2 | -53 | 116
O=C(N/C(=C/c1ccc(Br)cc1)C(=O)N1CCOCC1)c1cccs1 | 3 | 101 | 0 | 1.1 | -3 | 102
CCn1c(=O)c(C)nn2c3ccccc3nc12 | -12 | 108 | 10 | 1 | -8 | 97
Cc1ccc(Nc2nc(N)nc(CSc3nccn3C)n2)cc1 | 140* | 146* | -5 | 3.8* | -50 | 108
Cc1cccc(NC(=O)COC(=O)c2cc3ccccc3oc2=O)c1 | 0 | 110 | -20 | 1.1 | -10 | 115
O=C(NCc1cccnc1)NC1(C(F)(F)F)Oc2ccccc2O1 | -15 | 103 | 6 | 3.5* | -3 | 97
Cc1ccc(C(=O)c2ccccc2C(=O)OCC(=O)Nc2ccc(SC(F)F)cc2)cc1 | -23 | 101 | -12 | 0.91 | -1 | 110
Cn1cc(CNCc2cn[nH]c2-c2ccc(F)cc2)c(-c2ccc3c(c2)OCCO3)n1 | 15 | 93 | 12 | 1.2 | 7 | 94
CCC(=O)Nc1cccc(C(=O)OCC(=O)c2ccccc2Cl)c1 | 10 | 130* | -15 | 2.2 | -32 | 118
Cc1ccnc(N(C(=O)c2cccs2)C(=O)c2cccs2)c1 | 68 | 128 | 5 | 2.3 | -30 | 99
COC(=O)COc1ccc(C)cc1-n1nc2ccccc2n1 | -1 | 93 | -5 | 1.1 | 5 | 107
C/C(=N\N=C1/NC(=O)C(C)S1)c1ccco1 (stereo unspecified) | -9 | 103 | 10 | 1.1 | -3 | 99
CNC(=O)/C(C#N)=C/c1ccc(-c2ccccc2[N+](=O)[O-])o1 | -1 | 112 | 19 | 1.7 | -13 | 87
CC(=O)N1CCN(c2ccc(NCc3ccc(C)s3)cc2)CC1 | nt | 104 | 14 | 1.1 | -4 | 95
COc1ccc(OCC(=O)N/N=C(\C)CC(=O)Nc2cccc([N+](=O)[O-])c2)cc1 | -13 | 97 | 4 | 1 | 2 | 99
O=C(CSc1nc(Nc2ccccc2)nc(N2CCOCC2)n1)Nc1ccccc1Cl | -12 | 98 | 1 | 6.7* | 2 | 103
CC(C)CNC(=O)NC1(C(F)(F)F)Oc2ccccc2O1 | 3 | 116 | -4 | 3.2 | -19 | 106
SMILES | APP 5'UTR act | STAT1 act | STAT3 inh | NF-kB neuron act | STAT1 inh | STAT3 act
COc1ccc(NC(=O)Nc2cc(C)ccc2F)cc1 | 123 | 130* | 6 | 2.6 | -33 | 99
Cc1nnc(SCC(=O)NC(C)c2ccccc2)[nH]c1=O (stereo unspecified) | 49 | 101 | 5 | 0.9 | -2 | 101
Cc1ccccc1OCC(O)CN(Cc1ccccc1O)C1CCCCC1 (stereo unspecified) | 15 | 89 | -1 | 0.92 | 10 | 108
O=C(/C=C\c1ccc(-c2cccc([N+](=O)[O-])c2)o1)N1CCOCC1 | 18 | 129* | -2 | 1 | -33 | 104
CCOC(=O)c1c(C)n(OCc2ccccc2)c2ccc3c(no[n+]3[O-])c12 | 0 | 109 | 2 | 1.3 | -11 | 102
CCOc1ccc(/C=N/n2c(SC)nnc(C(C)(C)C)c2=O)cc1 | -2 | 92 | 16 | 1.1 | 8 | 89
O=C(c1ccc(COc2ccccc2Cl)o1)N1CCCC1 | -9 | 80 | 19 | 0.82 | 35* | 84
COC(=O)c1cccc(NC(=O)c2cccc(OC)c2)c1 | 83 | 131* | -7 | 1.7 | -34 | 108
Cc1sc2ncnc(SCC(=O)NC(=O)c3cccn3C)c2c1C | 2 | 95 | 7 | 1.3 | 6 | 94
O=C(Nc1nc2ccc(F)cc2s1)c1ccccn1 | 30 | 35 | 96* | 0.43 | 70* | 22
CCCCNc1c(N)n(CC(C)C)c(=O)[nH]c1=O | 1 | 97 | -2 | 1.1 | 2 | 107
Cn1c2ccccc2c2nnc(SCC(=O)NCc3ccoc3)nc21 | 3 | 104 | 12 | 1.3 | -7 | 94
NC(=O)c1cc2ccccc2o/c1=N/NC(=O)c1cccs1 | -1 | 134* | 10 | 0.63 | -40 | 95
CC(=O)Nc1cc(C(=O)OCC(=O)c2ccccc2)ccc1C | 50 | 136* | 5 | 1.2 | -41 | 98
CN(C(=O)c1cccnc1)c1nnc(-c2ccccn2)s1 | 26 | 136* | 11 | 1.7 | -39 | 92
C/C(=N\NC(=O)c1ccc(Cl)cc1)c1ccc(N2CCOCC2)cc1 | 5 | 94 | -2 | 1 | 8 | 100
CCN(C(=O)/C=C/c1ccc2c(c1)OCO2)c1ccccc1 | -2 | 109 | 20 | 1.5 | -10 | 86
C(=N\Nc1nc2ccccc2[nH]1)/c1cccs1 | 137* | 148* | 14 | 4.1* | -54 | 97
COc1ccc(-n2c(SCC(=O)NNC(=O)c3ccccc3C)nnc2-c2ccncc2)cc1 | 3 | 100 | -6 | 1 | 0 | 105
CCSCCOC(=O)C1=C(C)NC2=C(C(=O)CCC2)C1c1coc2ccccc2c1=O (stereo unspecified) | -13 | 95 | -51 | 0.8 | 5 | 144*
c1ccc2oc(SCc3nc4ccccc4s3)nc2c1 | 122 | 139* | -41 | 3.1 | -42 | 138*
CCn1cc(CNC(=S)Nc2cccc(Cl)c2C)cn1 | 2 | 99 | 5 | 1.4 | 2 | 104
c1cncc(Nc2nc(-c3cccs3)cs2)c1 | 7 | 132* | -48 | 2.4 | -44 | 141*
O=C(CC12CC3CC(CC(Br)(C3)C1)C2)Nc1cccc(S(=O)(=O)NC2=NCCC2)c1 | 22 | 103 | 7 | 1 | -5 | 103
CC(Nc1nc(-c2ccc3c(c2)NC(=O)CO3)cs1)c1ccccc1 (stereo unspecified) | 3 | 112 | 6 | 1.2 | -12 | 95
Cc1cc(C(=O)O)c(C)n1-c1ccccc1 | 0 | 109 | -11 | 1.1 | -10 | 110
Cc1nn(-c2ccccc2)c(Cl)c1/C=N/Nc1nc2ccccc2n1C | 77 | 145* | 12 | 1.8 | -49 | 96
